Reference: PMC9420810 (Nature microbiology, 2022)

Tests used:
[1] = read-out: KD of haem binding; cited from earlier work
[2] = UV-Vis spectroscopy of haem binding to synthesized peptide; settings: haem reduced by excess sodium dithionite, anaerobic chamber
Summary of the method: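 Hemin is dissolved in 0.1 M NaOH and used within 30 min. Its stock concentration is set by pyridine hemochrome absorbance at 557 nm (ε 34.7 mM⁻¹ cm⁻¹). Peptide and haem are mixed in water (pH 7.4) in 96-well plates. After shaking at 100 rpm for 15 s, spectra are recorded from 300 to 700 nm in 5 nm steps on a plate reader.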

Cytochrome c = assay: UV-Vis test of haem sequestration from Cytochrome c; assay type: binding; settings: excess NCR247 added to Cytochrome c, UV-Vis spectrum
[3] = tested on: iron uptake genes (hmuP) and rirA in S. meliloti; assay: qRT-PCR of iron-related genes; assay type: cell-based, Sinorhizobium meliloti
Summary of the method: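 Cells are grown in LB to OD600 0.2, pelleted and resuspended for 1 h in minimal medium with or without FeSO₄, then exposed to peptide for 30 min. Transcript levels are measured by qRT-PCR and expressed as starting quantities normalised to the reference gene SMc00128.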

S. meliloti [4] = assay: Radioactive 55Fe uptake assay; assay type: cell-based, Sinorhizobium meliloti
Summary of the method: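 Cells are grown in LB to OD600 0.2, pelleted and held 1 h in minimal medium with 5 μM FeSO₄. Then 2 μM peptide and 100 μM sodium ascorbate are added for 30 min. At time 0, 1 μM ⁵⁵FeCl₃ with ascorbate is added. Timed 1 ml samples are quenched in ice-cold buffer (0.1 M Tris, 1 mM ascorbate, 100 μM FeSO₄, pH 6.0) and vacuum-filtered on 0.45 μm filters. Filters are scintillation-counted, and counts are normalised to protein.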

[5] = tested on: S. meliloti bacteroids isolated from M. truncatula nodules; assay: 55Fe uptake by isolated bacteroids; assay type: cell-based, Sinorhizobium meliloti; settings: bacteroids from nodules of plants inoculated with wild type S. meliloti, NCR247 treated
S. meliloti [6] = assay: ICP-MS total iron content of cells; assay type: cell-based, Sinorhizobium meliloti; settings: 2 μM NCR247, ICP-MS, normalized to protein
Summary of the method: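 Equal numbers of cells are pelleted for ICP-MS metal analysis. Protein is measured from the same number of cells, and metal content is normalised to protein.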

S. meliloti [7] = assay: Growth curve in minimal medium; assay type: cell-based, Sinorhizobium meliloti; settings: 2 μM NCR247, OD 600 nm, 30° C
Summary of the method: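 Strain RM1021 or its mutants are first grown in LBMC (LB with 2.5 mM CaCl₂ and 2.5 mM MgSO₄, 200 μg/ml streptomycin, 30°C). Overnight cultures are washed and subcultured 1:100 into minimal medium, either iron-free or with the stated iron, Mn or Zn supplement. Cultures shake continuously at 150 rpm and 30°C in a plate reader, with OD600 read every 60 min.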

Aβ (1-42)-haem complex = assay: Peroxidase assay; assay type: biochemical, human; settings: equimolar addition of NCR247, TMB substrate, 370 nm and 652 nm
Summary of the method: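 Haem complex, with or without equimolar peptide, is added to TMB substrate solution (TMB:peroxide 1:1) in 96-well plates. Reaction progress is followed in a plate reader by absorbance at 370 and 652 nm. Values are the mean of three independent replicates ± s.d.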

[8] = tested on: Porphyromonas gingivalis 2561; assay: Cell viability assay, P. gingivalis; assay type: cell-based

Substance	Kd [1] [µM]	binding of Fe(II) ferrous haem [2]	sequestration of cytochrome haem (Cytochrome c)	rirA transcription ([3]; wild type S. meliloti, 2 μM NCR247 for 30 mins)	transcript levels of iron uptake genes ([3]; wild type S. meliloti, iron-replete medium, NCR247 treatment 30 mins)	expression of hmuP in ΔbacA strain ([3]; ΔbacA S. meliloti, 2 μM NCR247 for 30 mins)	import of 55Fe (S. meliloti [4]; wild type S. meliloti, medium with sufficient iron (5 μM FeSO4), 2 μM NCR247, mean of three biological replicates)	uptake of 55Fe in irr deletion mutant compared to wild type (S. meliloti [4]; Δirr S. meliloti, NCR247 treated)	uptake of Fe55 by bacteroids compared with untreated [5]	total iron content of the cells (S. meliloti [6])	growth rate of S. meliloti (S. meliloti [7])	peroxidase activity of Aβ (1-42)-haem complex (Aβ (1-42)-haem complex)	growth / viable cell number of Porphyromonas gingivalis [8]
Aβ(1-42): human Aβ(1-42) amyloid peptide [reference compound]	0.14												
RNGCIVDPRCPYQQCRRPLYCRRR [NCR247]		binds	cannot sequester cytochrome haem	reduced	increase in transcript levels of iron uptake genes	very little change in expression of hmuP	markedly increased	diminished	increase uptake of Fe^55	elevated total iron content	reduction in growth rate	quenches its peroxidase activity	can prevent the growth
serum albumin	40												
